# Assays:
# NSCLC = assay: Cytotoxicity against human NSCLC cells after 48 hrs by SRB assay; assay type: functional
# In short: (§1)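 NCI-60 screen: single-dose pass at 10^-5 M, then a five-concentration assay from 10^-9 to 10^-4 M (highest 100 μM). Exposure was 48 h under standard NCI protocols. GI50, TGI and LC50 were derived per cell line and averaged by subpanel. Repeated tests are the mean of two experiments.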
# Prostatic carcinoma cell = assay: Cytotoxicity against human prostate cancer cells after 48 hrs by SRB assay; assay type: functional; in short: as §1
# [1] = Cytotoxicity against human COLON cells after 48 hrs by SRB assay; assay type: functional; details: for CC50: read-out: LC50 (the source's name); in short: as §1
# CNS carcinoma cell = assay: Cytotoxicity against human CNS cancer cells after 48 hrs by SRB assay; assay type: functional; details: for CC50: read-out: LC50 (the source's name); in short: as §1
# Leukemia cell = assay: Cytotoxicity against human leukemia cells after 48 hrs by SRB assay; assay type: functional; in short: as §1
# Melanoma cell line = assay: Cytotoxicity against human melanoma cells after 48 hrs by SRB assay; assay type: functional; details: for CC50: read-out: LC50 (the source's name); in short: as §1
# Ovarian carcinoma cell = assay: Cytotoxicity against human ovarian cancer cells after 48 hrs by SRB assay; assay type: functional; in short: as §1
# Breast carcinoma cell = assay: Cytotoxicity against human breast cancer cells after 48 hrs by SRB assay; assay type: functional; in short: as §1
# Renal cancer cell line = assay: Cytotoxicity against human renal cancer cells after 48 hrs by SRB assay; assay type: functional; in short: as §1
# Tubulin (Bos taurus) [2] = molecular target: T1, Tubulin (Bos taurus) (UniProt Q6B856+Q862L2+Q862F3); assay: Inhibition of [3H]colchicine binding to bovine brain tubulin at 50 uM after 20 mins relative to control
# In short: (§2)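 Reaction mixtures held 1 μM tubulin, 5 μM [³H]colchicine and test compound at 5 or 50 μM. Read-out was percent inhibition of colchicine binding.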
# Tubulin (Bos taurus) [3] = molecular target: T1, Tubulin (Bos taurus); assay: Inhibition of [3H]colchicine binding to bovine brain tubulin at 5 uM after 20 mins relative to control; in short: as §2
# K562 [4] = assay: Cytotoxicity against human K562 cells after 48 hrs by SRB assay; assay type: functional, cell-based
# K562 [5] = assay: Cell cycle arrest in human K562 cells assessed as mitotic index at 5 times IC50 by Giemsa staining-based assay (reference value: 3%); assay type: functional
# K562 [6] = assay: Cytotoxicity against human K562 cells after 16 hrs by SRB assay; details: K562, 16 h
# K562 [7] = assay: Cell cycle arrest in human K562 cells assessed as mitotic index at IC50 by Giemsa staining-based assay (reference value: 3%); assay type: functional
# Tubulin = Tubulin (Bos taurus, UniProt Q6B856+Q862L2+Q862F3); assay: Inhibition of bovine brain tubulin polymerization after 20 mins by spectrophotometric analysis
# In short: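 Bovine brain tubulin (10 μM) in glutamate buffer preincubated with varying compound levels at 30 °C, then chilled to 0 °C. GTP added to 0.4 mM final, then warmed to 30 °C. Assembly followed by turbidity at 350 nm. IC50 is the concentration halving the extent of assembly after 20 min.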
# K562 [8] = assay: Cell cycle arrest in human K562 cells assessed as mitotic index at 10 times IC50 by Giemsa staining-based assay (reference value: 3%); assay type: functional
SMILES,GI50 (NSCLC),TGI (NSCLC),GI50 (Prostatic carcinoma cell),GI50 [1],TGI [1],CC50 [1],GI50 (CNS carcinoma cell),TGI (CNS carcinoma cell),CC50 (CNS carcinoma cell),GI50 (Leukemia cell),GI50 (Melanoma cell line),TGI (Melanoma cell line),CC50 (Melanoma cell line),GI50 (Ovarian carcinoma cell),LC50 (50% lethal concentration) (Ovarian carcinoma cell),TGI (Ovarian carcinoma cell),GI50 (Breast carcinoma cell),TGI (Breast carcinoma cell),GI50 (Renal cancer cell line),TGI (Renal cancer cell line),also measured
COc1cc2c(c(OC)c1OC)/C(=C\c1c(OC)nc3sc(C)cn13)C(=O)N2,9.26 µM,58.8 µM,11.3 µM,6.89 µM,69.9 µM,97.2 µM,7.79 µM,33.6 µM,81.4 µM,5.73 µM,7.86 µM,65.7 µM,95.6 µM,13.8 µM,93 µM,63.2 µM,5.37 µM,29.2 µM,9.36 µM,45 µM,LC50 (NSCLC): 99.4 µM; LC50 (concentration killing 50% of cells) (Breast carcinoma cell): 99.3 µM; LC50 (50% lethal concentration) (Renal cancer cell line): 98.2 µM
COc1cc2c(cc1C)NC(=O)/C2=C/c1c(OC)nc2sc(C)cn12,5.25 µM,74.9 µM,18.8 µM,42.9 µM,91.7 µM,–,5.7 µM,20.4 µM,68.3 µM,–,31.5 µM,91.7 µM,–,7.22 µM,91.4 µM,47.1 µM,4.57 µM,50.9 µM,5.81 µM,58.9 µM,LC50 (NSCLC): 98 µM; LC50 (concentration killing 50% of cells) (Breast carcinoma cell): 91.4 µM; LC50 (50% lethal concentration) (Renal cancer cell line): 90.6 µM
COc1ccc2c(c1)/C(=C\c1c(OC)nc3sc(C)cn13)C(=O)N2,1.49 µM,58.6 µM,0.38 µM,0.32 µM,35.7 µM,79.2 µM,0.43 µM,33.6 µM,85.4 µM,0.43 µM,3.46 µM,67.7 µM,–,1.32 µM,87.6 µM,42.6 µM,0.87 µM,61.3 µM,0.65 µM,61.8 µM,LC50 (NSCLC): 88.9 µM; TGI (Prostatic carcinoma cell): 52.8 µM
COc1ccc2c(c1)/C(=C/c1c(-c3ccncc3)nc3sccn13)C(=O)N2C,0.55 µM,82.4 µM,0.39 µM,0.34 µM,78.8 µM,93 µM,0.38 µM,63.1 µM,–,0.35 µM,5.97 µM,85.3 µM,–,1.14 µM,93.2 µM,62.4 µM,0.44 µM,80.1 µM,0.5 µM,65.5 µM,TGI (Prostatic carcinoma cell): 68.8 µM; LC50 (Leukemia cell): 96.1 µM; TGI (Leukemia cell): 81.8 µM
Cc1nc2sccn2c1-c1nc2sccn2c1C=C1C(=O)Nc2cc(Cl)ccc21,–,–,–,–,–,–,–,–,–,–,–,–,–,–,–,–,–,–,–,–,inhibition (Tubulin (Bos taurus) [2]): 28%; inhibition (Tubulin (Bos taurus) [3]): 15%
COc1nc2sc(C)cn2c1/C=C1/C(=O)Nc2ccc(O)cc21,7.54 µM,72 µM,7.59 µM,4.79 µM,78.2 µM,98.2 µM,4.76 µM,64 µM,–,3.32 µM,4.88 µM,38.6 µM,94 µM,12.8 µM,–,63.5 µM,4.57 µM,66.2 µM,6.58 µM,79.4 µM,TGI (Prostatic carcinoma cell): 96.2 µM; TGI (Leukemia cell): 61.7 µM
O=C1Nc2ccc(O)cc2/C1=C/c1c(-c2ccncc2)nc2sccn12,21.2 µM,76.8 µM,15 µM,7.5 µM,93 µM,–,4.46 µM,80.4 µM,–,10.1 µM,15.8 µM,89.4 µM,99.1 µM,33.8 µM,–,86.2 µM,4.43 µM,84.2 µM,43 µM,90.1 µM,TGI (Leukemia cell): 67.6 µM
O=C1Nc2ccccc2C1=Cc1c(-c2ccncc2)nc2sccn12,8.97 µM,82.4 µM,1.1 µM,0.68 µM,63.4 µM,94.3 µM,1.6 µM,49.7 µM,95 µM,2.65 µM,3.27 µM,78.3 µM,92.2 µM,2.34 µM,91.8 µM,61.3 µM,5.42 µM,67.3 µM,14.9 µM,73.2 µM,TGI (Leukemia cell): 92 µM; LC50 (50% lethal concentration) (Renal cancer cell line): 92.4 µM
COc1nc2sc(C)cn2c1/C=C1/C(=O)Nc2ccccc21,5.68 µM,65.2 µM,2.09 µM,0.8 µM,56.8 µM,93.3 µM,1.97 µM,40.1 µM,87.9 µM,0.5 µM,16.2 µM,74.8 µM,94.9 µM,6.29 µM,96.3 µM,55.6 µM,2.52 µM,67.3 µM,3.53 µM,67.6 µM,LC50 (NSCLC): 99 µM; Activity (K562 [4]): Dose-dependent effect; TGI (Prostatic carcinoma cell): 45 µM; Activity (K562 [5]): 61%; IC50 (K562 [6]): 1 µM; LC50 (Leukemia cell): 93.7 µM; TGI (Leukemia cell): 7.25 µM; Activity (K562 [7]): 42%; inhibition (Tubulin (Bos taurus) [2]): 81%; IC50 (Tubulin): 3.4 µM; Activity (K562 [8]): 80%; inhibition (Tubulin (Bos taurus) [3]): 39%
COc1nc2sc(C)cn2c1/C=C1/C(=O)Nc2c1ccc1ccccc21,2.82 µM,45.3 µM,0.3 µM,0.37 µM,34.6 µM,71.1 µM,0.42 µM,38.6 µM,82.9 µM,0.34 µM,0.52 µM,43.3 µM,95 µM,0.62 µM,91.2 µM,35.3 µM,0.79 µM,51.3 µM,1.06 µM,38.3 µM,LC50 (NSCLC): 91.4 µM; TGI (Prostatic carcinoma cell): 35.2 µM; CC50 (Prostatic carcinoma cell; read-out: LC50 (the source's name)): 75.9 µM; TGI (Leukemia cell): 84.8 µM; LC50 (50% lethal concentration) (Renal cancer cell line): 89.6 µM
COc1nc2sc(C)cn2c1C=C1C(=O)N(C)c2ccccc21,9.5 µM,73.2 µM,12.6 µM,4.05 µM,36.3 µM,91.1 µM,9.82 µM,42.4 µM,97.3 µM,4.35 µM,8.08 µM,34.2 µM,93.4 µM,10.5 µM,92.8 µM,67 µM,4.82 µM,58.2 µM,13.1 µM,70.5 µM,LC50 (NSCLC): 95.1 µM; TGI (Prostatic carcinoma cell): 66.7 µM; TGI (Leukemia cell): 74.2 µM
